Assay results taken from ChEMBL document CHEMBL5712078, “BRD9 Inhibition, Alone or in Combination with Cytostatic Compounds as a Therapeutic Approach in Rhabdoid Tumors” (Int J Mol Sci, 2017).

How the values were obtained:
CHLA-266 [1] = assay: Anti-proliferative activity against human CHLA-266 cells assessed as cell viability incubated for 72 hrs by MTT assay; format: functional, cell-based; details: CHLA-266, 72 h
In short: (§1)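 MTT proliferation assay. Cells were seeded at 3000 (BT16, KD, G401) or 5000 (BT12, Chla266) cells per well and drug was added after 24 h, final 0.001–100 µM. Read at 72 or 144 h; 144 h wells got fresh medium and drug on day 3. MTT for 3 h, formazan dissolved in isopropanol/0.04 N HCl, absorbance at 570/630 nm. Technical triplicates, ≥3 independent runs, IC50 derived.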

BT-12 [2] = assay: Anti-proliferative activity against human BT-12 cells assessed as cell viability incubated for 144 hrs by MTT assay; format: functional, cell-based; details: BT-12, 144 h; in short: as §1
G-401 [3] = assay: Anti-proliferative activity against human G-401 cells assessed as cell viability incubated for 144 hrs by MTT assay; format: functional, cell-based; details: G-401, 144 h; in short: as §1
[4] = Anti-proliferative activity against human KD cells assessed as cell viability incubated for 72 hrs by MTT assay; format: functional, cell-based; in short: as §1
[5] = Anti-proliferative activity against human KD cells assessed as cell viability incubated for 144 hrs by MTT assay; format: functional, cell-based; in short: as §1
BT-12 [6] = assay: Induction of cell cycle arrest in human BT-12 cells assessed as accumulation of cells at G1 phase at 10 uM incubated for 72 hrs by flow cytometry analysis (reference value: 69+/-1.9%); format: functional
In short: (§2)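 Cell cycle. Seeding and 72 h treatment as for the apoptosis assay, with I-BRD9 or BI-9564 at 0, 5, 10 or 20 µM final. A 100 µL cell suspension was stained with DAPI and read by flow cytometry. Percentage of cells in G1, n ≥3, mean ± SD, one-way ANOVA versus control.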

CHLA-266 [7] = assay: Induction of cell cycle arrest in human CHLA-266 cells assessed as accumulation of cells at G1 phase at 10 uM incubated for 72 hrs by flow cytometry analysis (reference value: 74.2+/-3.6%); format: functional; in short: as §2
CHLA-266 [8] = assay: Induction of cell cycle arrest in human CHLA-266 cells assessed as accumulation of cells at G1 phase at 20 uM incubated for 72 hrs by flow cytometry analysis (reference value: 74.2+/-3.6%); format: functional; in short: as §2
G-401 [9] = assay: Induction of cell cycle arrest in human G-401 cells assessed as accumulation of cells at G1 phase at 5 uM incubated for 72 hrs by flow cytometry analysis (reference value: 46.7+/-1.9%); format: functional
In short: (§3)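 72 h DAPI flow-cytometry cell-cycle assay. Chla266 in IMDM/20% FBS seeded at 30,000 cells/mL; G401 in DMEM/10% FBS at 10,000 cells/mL; 1 mL/well, 37 °C, 5% CO2. Next day the medium was replaced with inhibitor at final 0, 5, 10 or 20 µM. Cells were harvested, PBS-washed, and the G1 percentage was read. n ≥ 3, mean ± SD, one-way ANOVA vs control.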

BT-12 [10] = assay: Induction of apoptosis in human BT-12 cells assessed as necrotic cells at 5 uM incubated for 72 hrs by flow cytometry analysis (reference value: 9.1+/-2.8 %); format: functional
In short: (§4)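 Annexin V/PI flow assay. G401 at 10,000 cells/mL and BT12 or Chla266 at 30,000 cells/mL were seeded in 12-well plates. Next day medium was replaced with medium holding I-BRD9 or BI-9564 at 0, 5, 10 or 20 µM final for 72 h. Cells were washed in PBS, stained with FITC-Annexin V and propidium iodide for 15 min in the dark at room temperature, then read by flow cytometry. Percentage of dead cells, n ≥3, mean ± SD, one-way ANOVA versus control.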

G-401 [11] = assay: Induction of apoptosis in human G-401 cells assessed as necrotic cells at 10 uM incubated for 72 hrs by flow cytometry analysis (Rvb= 5.7+/-1.9 %); format: functional; in short: as §4
G-401 [12] = assay: Induction of apoptosis in human G-401 cells assessed as necrotic cells at 20 uM incubated for 72 hrs by flow cytometry analysis (Rvb= 5.7+/-1.9 %); format: functional; in short: as §4
BT-12 [13] = assay: Anti-proliferative activity against human BT-12 cells assessed as inhibition cell growth incubated for 72 hrs in presence of vincristine by MTT-based Chou-Talalay method; format: functional; details: BT-12, 72 h
In short: (§5)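 Combination MTT assay. I-BRD9 and carboplatin, doxorubicin or vincristine were given together at a fixed 10:1 ratio, with cytostatics 0.0001–10 µM final, added 24 h after seeding. MTT read-out at 570/630 nm after 3 h formazan solubilisation. Combination index from the Chou–Talalay median-effect method: CI <1 synergism, CI >1 antagonism. n ≥3.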

BT-12 [14] = assay: Synergistic cytotoxicity against human BT-12 cells assessed as combination index incubated for 72 hrs in presence of carboplatin by MTT-based Chou-Talalay method; format: functional
In short: (§6)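 MTT combination assay. BT12 in IMDM/20% FBS at 5000 cells/well; G401 in DMEM/10% FBS. Drugs added 24 h after seeding, with I-BRD9 and cytostatic at a fixed 10:1 ratio (final ranges 0.001–100 µM and 0.0001–10 µM). After 72 h: MTT for 3 h, dissolved in isopropanol/0.04 N HCl, read at 570/630 nm. Technical triplicates, ≥3 independent runs; combination index by Chou–Talalay median-effect analysis.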

G-401 [15] = assay: Anti-proliferative activity against human G-401 cells assessed as inhibition cell growth incubated for 72 hrs in presence of carboplatin by MTT-based Chou-Talalay method; format: functional; details: G-401, 72 h; in short: as §5
G-401 [16] = assay: Synergistic cytotoxicity against human G-401 cells assessed as combination index incubated for 72 hrs in presence of doxorubicin by MTT-based Chou-Talalay method; format: functional; in short: as §6
CHLA-266 [17] = assay: Induction of cell cycle arrest in human CHLA-266 cells assessed as accumulation of cells at G1 phase incubated for 72 hrs by flow cytometry analysis; format: functional, cell-based; details: dose 5-20 µM; in short: as §3
G-401 [18] = assay: Induction of cell cycle arrest in human G-401 cells assessed as accumulation of cells at G1 phase incubated for 72 hrs by flow cytometry analysis; format: functional, cell-based; details: dose 5-20 µM; in short: as §3
BT-12 [19] = assay: Induction of apoptosis in human BT-12 cells assessed as necrotic cells incubated for 72 hrs by flow cytometry analysis; format: functional, cell-based; details: dose 5-20 µM; in short: as §4
G-401 [20] = assay: Induction of apoptosis in human G-401 cells assessed as necrotic cells incubated for 72 hrs by flow cytometry analysis; format: functional, cell-based; details: dose 5-20 µM; in short: as §4
CHLA-266 [21] = assay: Induction of apoptosis in human CHLA-266 cells assessed as necrotic cells at 10 uM incubated for 72 hrs by flow cytometry analysis (Rvb= 5.0+/-0.3 %)
CHLA-266 [22] = assay: Induction of apoptosis in human CHLA-266 cells assessed as necrotic cells at 20 uM incubated for 72 hrs by flow cytometry analysis (Rvb= 5.0+/-0.3 %)

- IC50 (BT-12 [2]): 8.2 µM
- IC50 (BT-12 [13]): 16.7 µM
Structure (SMILES): CCn1cc(-c2cccc(C(F)(F)F)c2)c2sc(C(=N)NC3CCS(=O)(=O)CC3)cc2c1=O
- IC50 (CHLA-266 [1]): 13.3 µM
- IC50 (G-401 [3]): 6.1 µM
- IC50 [4]: 8.1 µM
- IC50 [5]: 7.1 µM
- Activity (BT-12 [6]): 80.1%
- Activity (CHLA-266 [7]): 82.7%
- Activity (CHLA-266 [8]): 89.3%
- Activity (G-401 [9]): 53%
- Activity (BT-12 [10]): 19.9%
- Activity (G-401 [11]): 18.8%
- Activity (G-401 [12]): 70.8%
- CI (BT-12 [14]): 1.01
- IC50 (G-401 [15]): 9.1 µM
- CI (G-401 [16]): 1.2
- Activity (CHLA-266 [17]): Dose-Dependent Effect
- Activity (G-401 [18]): Dose-Dependent Effect
- Activity (BT-12 [19]): Dose-Dependent Effect
- Activity (G-401 [20]): Dose-Dependent Effect
- Activity (CHLA-266 [21]): 11.7%
- Activity (CHLA-266 [22]): 25%
